What was measured:
Rattus norvegicus [1] = assay: Mineral apposition rate ([…])bone measured Histomorphometrically after a dose of 10 ug/kg in proximal tibial metaphysis; format: functional
Summary of the method: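 Ovariectomized six-month-old rats, 6-8 per group, were dosed subcutaneously once daily at 0.01–3.0 mg/kg for 60 days, starting 60 days after surgery. Vehicle was acetate-buffered saline, methylcellulose and polyoxyethylenesorbitan monooleate. Labels were xylenol orange 90 mg/kg pretreatment and calcein 10 mg/kg at 14 and 4 days before necropsy. Histomorphometry covered the proximal tibial metaphysis, 1–4 mm distal to the growth plate–metaphyseal junction. ANOVA/LSD versus vehicle.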

Rattus norvegicus [2] = assay: Bone formation rate/bone volume (%/year) bone measured histomorphometrically after a dose of 100 ug/kg in proximal tibial metaphysis; format: functional; settings: at 100 µg/kg
Rattus norvegicus [3] = assay: Derived trabecular thickness (um) measured using micro Computed Tomography(CT) after a dose of 30 ug/kg in Vertebral Bone; format: functional, Trabecula
Summary of the method: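 Micro-CT of the fifth lumbar vertebra, measuring cancellous bone volume and architecture. Rats were 6 months old, OVX 60 days before treatment, then dosed daily for 60 days. Test-agent doses were 10–3000 µg/kg, given as a once-daily subcutaneous injection; 6 mg/kg/day was given to the positive-control group. Groups were compared with vehicle by ANOVA plus LSD test.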

Rattus norvegicus [4] = assay: Bone formation rate/tissue volume (%/year) bone measured histomorphometrically after a dose of 3000 ug/kg in proximal tibial metaphysis; format: functional; settings: at 3000 µg/kg
Rattus norvegicus [5] = assay: connectivity density (mm-3) using micro Computed Tomography(CT) after a does of 30 ug/kg in Vertebral Bone; format: functional
Summary of the method: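 Rats were ovariectomized at 6 months of age and, after 60 days, dosed subcutaneously once daily for 60 days, with vehicle of acetate-buffered saline, methylcellulose and polysorbate. At necropsy the fifth lumbar vertebra was scanned by micro-CT to obtain cancellous architecture. Groups were 6-8 rats; results were compared to vehicle by ANOVA with least significant difference test.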

Rattus norvegicus [6] = assay: Endosteal mineralizing surface Histomorphometrically after a dose of 3000 ug/kg in tibial diaphysis; format: functional
Summary of the method: (§1)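 Six-month-old rats, bilaterally ovariectomized, 6-8 per group, on natural chow. After 60 days they received once-daily subcutaneous dosing for 60 days at 0.01–3.0 mg/kg. Vehicle was acetate-buffered saline with methylcellulose and polyoxyethylenesorbitan monooleate. Labels were xylenol orange 90 mg/kg before treatment and calcein 10 mg/kg 14 and 4 days before sacrifice. Tibial histomorphometry was read under fluorescent light, with ANOVA/LSD versus vehicle.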

Rattus norvegicus [7] = assay: Endosteal mineralizing surface Histomorphometrically after a dose of 30 ug/kg in tibial diaphysis; format: functional; summary of the method: as §1
Rattus norvegicus [8] = assay: Bone Volume /Tissue Volume (%)measured using micro Computed Tomography(CT) after a dose of 10 ug/kg in Vertebral Bone; format: functional; settings: at 10 µg/kg
Rattus norvegicus [9] = assay: Bone formation rate/bone volume (%/year) bone measured histomorphometrically after a dose of 1000 ug/kg in proximal tibial metaphysis; format: functional; settings: at 1000 µg/kg
Rattus norvegicus [10] = assay: Mineral apposition rate ([…])bone measured Histomorphometrically after a dose of 100 ug/kg in tibial diaphysis; format: functional; summary of the method: as §1
[11] = target: T1, Prostaglandin E2 receptor EP1 subtype (Homo sapiens, UniProt P34995); assay: In vitro binding at EP1 human prostaglandin receptor using [3H]PGE-2 as radioligand
T1 sequence (P34995 whole entry): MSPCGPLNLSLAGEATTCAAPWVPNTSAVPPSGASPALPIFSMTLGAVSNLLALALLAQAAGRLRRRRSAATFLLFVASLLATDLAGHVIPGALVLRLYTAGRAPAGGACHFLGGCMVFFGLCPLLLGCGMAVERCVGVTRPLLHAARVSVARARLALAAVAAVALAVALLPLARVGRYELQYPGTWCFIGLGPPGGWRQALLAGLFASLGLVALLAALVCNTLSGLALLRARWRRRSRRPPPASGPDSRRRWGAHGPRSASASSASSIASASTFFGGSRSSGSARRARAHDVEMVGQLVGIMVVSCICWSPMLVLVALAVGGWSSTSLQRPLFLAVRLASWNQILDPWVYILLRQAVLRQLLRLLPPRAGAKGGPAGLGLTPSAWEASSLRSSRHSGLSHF
Summary of the method: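 hEP1 transiently expressed in COS-7 cells by the hFP transfection and membrane protocol, with membranes in TME buffer pH 6.0. Competition binding used 5 nM [3H]PGE2, 1 h at 23 °C, filtration and scintillation counting.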

Rattus norvegicus [12] = assay: Marrow area (mm) measured Histomorphometrically after a dose of 10 ug/kg in tibial diaphysis; format: functional; summary of the method: as §1
Prostacyclin receptor = Prostacyclin receptor (Homo sapiens, UniProt P43119); assay: In vitro binding at prostanoid IP receptor using [3H]iloprost as radioligand
Chain of Prostacyclin receptor (P43119 whole entry): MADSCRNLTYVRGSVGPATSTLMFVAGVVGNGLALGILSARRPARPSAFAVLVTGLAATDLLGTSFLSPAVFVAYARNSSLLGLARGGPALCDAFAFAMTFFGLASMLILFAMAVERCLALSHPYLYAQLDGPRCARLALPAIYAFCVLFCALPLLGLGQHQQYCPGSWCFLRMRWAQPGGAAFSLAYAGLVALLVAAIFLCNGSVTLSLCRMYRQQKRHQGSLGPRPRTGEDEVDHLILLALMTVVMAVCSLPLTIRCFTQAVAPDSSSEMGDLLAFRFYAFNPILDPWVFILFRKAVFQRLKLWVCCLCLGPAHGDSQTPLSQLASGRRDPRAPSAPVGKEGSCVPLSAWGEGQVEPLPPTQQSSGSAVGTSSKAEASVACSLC
Summary of the method: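 Receptors stably expressed in CHO cells, collected 4-5 days after seeding. Membranes made by lysis (Tris, EDTA, protease inhibitors) and 100000g pellet, then resuspended at 1 mg protein/mL in TME. Radioligands at 5 nM: [3H]PGE2 for EP2/EP3/EP4, [3H]Iloprost for IP, [3H]SQ-29548 for TP. Competition binding with filtration and counting.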

Rattus norvegicus [13] = assay: Trabecular no (mm)measured Histomorphometrically after a dose of 1000 ug/kg in proximal tibial metaphysis; format: functional, Trabecula
Summary of the method: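 Six-month-old rats were ovariectomized, and 60 days later daily subcutaneous dosing began for 60 days, with vehicle of acetate-buffered saline, methylcellulose and polysorbate. Xylenol orange (90 mg/kg) labelled bone pre-treatment and calcein (10 mg/kg) 14 and 4 days pre-sacrifice. Histomorphometry covered the proximal tibial metaphysis 1-4 mm distal to the growth plate-metaphyseal junction. Groups were 6-8 rats, compared by ANOVA/LSD vs vehicle.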

Rattus norvegicus [14] = assay: Mineral apposition rate ([…])bone measured Histomorphometrically after a dose of 10 ug/kg in tibial diaphysis; format: functional; summary of the method: as §1

CP(=O)(O)CCC/C=C\C[C@@H]1[C@@H](/C=C/[C@@H](O)COc2ccccc2)[C@H](O)C[C@@H]1O
Mineral apposition rate (Rattus norvegicus [1]): 0.99 µm/day | Activity (Rattus norvegicus [2]): 320.16% | Derived trabecular thickness (Rattus norvegicus [3]): 77.8 µm | Activity (Rattus norvegicus [4]): 20.13% | Connectivity density (Rattus norvegicus [5]): 59.2 mm**-3 | Endosteal mineralizing surface (Rattus norvegicus [6]): 29.4% | Endosteal mineralizing surface (Rattus norvegicus [7]): 28.72% | Activity (Rattus norvegicus [8]): 31.04% | Activity (Rattus norvegicus [9]): 251.82% | Mineral apposition rate (Rattus norvegicus [10]): 0.42 µm/day | IC50 [11]: > 10 µM | Marrow area (Rattus norvegicus [12]): 0.93 mm² | IC50 (Prostacyclin receptor): > 10 µM | Trabecular no. (Rattus norvegicus [13]): 1.64 1/mm | Mineral apposition rate (Rattus norvegicus [14]): 0.71 µm/day
